# Assay results taken from ChEMBL document CHEMBL1130391, “Novel agonists of 5HT2C receptors. Synthesis and biological evaluation of substituted 2-(indol-1-yl)-1-methylethylamines and 2-(indeno[1,2-b]pyrrol-1-yl)-1-methylethylamines. Improved therapeutics for obsessive compulsive disorder” (J Med Chem, 1997).
# Active and inactive are the calls of the source. The calls are words filed in the database; no cut-off is given here.
# How the values were obtained:
# [1] = molecular target: T1, 5-hydroxytryptamine receptor 2C (Rattus norvegicus) (UniProt P08909); experiment: Induction of penile erection in rats after subcutaneous administration, indicative of 5-HT 2c receptor activation; type: functional, organism-based
# T1 sequence (whole entry): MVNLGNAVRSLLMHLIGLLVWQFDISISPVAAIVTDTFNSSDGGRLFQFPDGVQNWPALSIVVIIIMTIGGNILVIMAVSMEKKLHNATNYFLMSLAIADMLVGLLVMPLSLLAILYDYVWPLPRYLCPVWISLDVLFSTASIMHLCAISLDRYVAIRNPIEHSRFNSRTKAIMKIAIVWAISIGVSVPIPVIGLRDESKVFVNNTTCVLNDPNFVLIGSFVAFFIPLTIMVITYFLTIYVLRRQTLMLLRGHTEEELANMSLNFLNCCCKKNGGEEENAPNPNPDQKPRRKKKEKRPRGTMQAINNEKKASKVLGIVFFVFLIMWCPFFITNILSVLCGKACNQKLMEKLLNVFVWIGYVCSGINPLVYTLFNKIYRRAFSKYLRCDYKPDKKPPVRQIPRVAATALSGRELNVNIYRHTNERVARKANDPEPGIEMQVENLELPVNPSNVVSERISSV
# Procedure, shortened: (§1)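 Male erection counts in RORO rats, 8 per dose, over 45 min. Drug is given in 0.3% Tween-80 in saline, sc at 5 mL/kg or orally at 10 mL/kg. Vehicle controls are included, and doses are expressed as salt weight. ED₅₀ by probit analysis, or the approximate dose at which half the rats respond.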
# [2] = molecular target: T2, 5-hydroxytryptamine receptor 2C (Homo sapiens, UniProt P28335); experiment: Binding affinity against human 5-hydroxytryptamine 2C receptor using displacement of [3H]DOB
# T2 sequence (P28335 whole entry): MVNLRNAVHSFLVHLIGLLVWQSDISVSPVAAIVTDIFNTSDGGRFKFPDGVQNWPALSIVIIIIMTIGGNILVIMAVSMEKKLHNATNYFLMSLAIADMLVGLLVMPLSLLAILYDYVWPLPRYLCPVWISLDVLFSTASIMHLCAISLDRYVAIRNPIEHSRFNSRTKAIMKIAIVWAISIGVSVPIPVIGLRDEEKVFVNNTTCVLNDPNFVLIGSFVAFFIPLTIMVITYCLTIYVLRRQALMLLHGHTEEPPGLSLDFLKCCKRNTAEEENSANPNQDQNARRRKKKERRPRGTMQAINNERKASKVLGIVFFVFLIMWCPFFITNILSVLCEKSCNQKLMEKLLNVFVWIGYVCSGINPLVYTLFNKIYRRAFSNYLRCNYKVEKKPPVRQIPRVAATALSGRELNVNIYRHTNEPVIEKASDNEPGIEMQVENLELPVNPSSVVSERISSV
# [3] = molecular target: 5-hydroxytryptamine receptor 2A (Homo sapiens, UniProt P28223); experiment: Binding affinity against human 5-hydroxytryptamine 2A receptor using displacement of [3H]5-HT
# 5-hydroxytryptamine receptor 2A, sequence (P28223 whole entry): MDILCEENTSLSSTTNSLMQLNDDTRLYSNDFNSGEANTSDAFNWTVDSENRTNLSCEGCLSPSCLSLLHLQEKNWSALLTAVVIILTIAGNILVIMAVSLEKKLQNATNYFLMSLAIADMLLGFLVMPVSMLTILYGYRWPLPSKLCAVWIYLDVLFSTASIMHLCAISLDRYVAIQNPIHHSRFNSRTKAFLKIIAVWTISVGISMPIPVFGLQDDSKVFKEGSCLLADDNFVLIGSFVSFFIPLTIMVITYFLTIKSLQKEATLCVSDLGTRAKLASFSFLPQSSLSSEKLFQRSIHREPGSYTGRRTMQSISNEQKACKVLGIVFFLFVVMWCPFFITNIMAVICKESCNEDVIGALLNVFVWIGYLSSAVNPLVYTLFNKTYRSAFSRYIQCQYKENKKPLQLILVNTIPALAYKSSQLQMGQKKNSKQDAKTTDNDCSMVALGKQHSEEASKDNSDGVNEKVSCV
# [4] = system: Rattus norvegicus; experiment: Compound was tested in schedule induced polydipsia in rats expressed as %maximum suppression at minimum effective dose of 3 mg/kg intraperitoneally; type: functional; details: route intraperitoneal
# [5] = molecular target: T3, 5-hydroxytryptamine receptor 2C (Rattus norvegicus, UniProt P08909); experiment: Efficacy (pEC50) was evaluated for 5-HT2C receptor-mediated stimulation of IP3 formation in vitro in choroid plexus of the rat; type: functional, tissue-based
# T3 sequence (P08909 whole entry): T1 sequence (whole entry)
# Procedure, shortened: (§2)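 Rat choroid plexus preloaded with [³H]myoinositol for 1 h at 37 °C in oxygenated Krebs. LiCl 10 mM and pargyline 10 µM added, then compound 10 min later. Six concentrations, top 0.1 mM, incubated 0.5 h at 37 °C. Stopped with HClO₄/EDTA, then IP₃ isolated. Three measures per point. Intrinsic activity is the maximum relative to 10 µM 5HT.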
# [6] = molecular target: T1, 5-hydroxytryptamine receptor 2C (Rattus norvegicus); experiment: Intrinsic 5-HT 2c receptor activity as induced IP3 turnover in vitro in rat choroid plexus; type: functional, tissue-based; procedure, shortened: as §2
# [7] = molecular target: T1, 5-hydroxytryptamine receptor 2C (Rattus norvegicus); experiment: Induction of penile erection in rats following p.o. administration, indicative of 5-HT 2c receptor activation; type: functional, organism-based; procedure, shortened: as §1
# [8] = molecular target: T1, 5-hydroxytryptamine receptor 2C (Rattus norvegicus); experiment: Efficacy (pEC50) was evaluated for 5-HT2C receptor-mediated stimulation of IP3 formation in vitro in choroid plexus of the rat; inactive; type: functional, tissue-based; procedure, shortened: as §2
# [9] = molecular target: T1, 5-hydroxytryptamine receptor 2C (Rattus norvegicus); experiment: The compound was tested for induction of penile erection in rats after peroral administration; Inactive; type: functional, organism-based; procedure, shortened: as §1
# [10] = system: Rattus norvegicus; experiment: Compound was tested in schedule induced polydipsia in rats expressed as %maximum suppression at minimum effective dose of 30 mg/kg intraperitoneally; type: functional; details: route intraperitoneal
# [11] = system: Rattus norvegicus; experiment: Compound was tested in schedule induced polydipsia in rats expressed as %maximum suppression at minimum effective dose of 1 mg/kg intraperitoneally; type: functional; details: route intraperitoneal
# [12] = system: Rattus norvegicus; experiment: Compound was tested in schedule induced polydipsia in rats expressed as %maximum suppression at minimum effective dose of 10 mg/kg intraperitoneally; type: functional; details: route intraperitoneal
SMILES,ED50 [1] [mg/kg],Ki [2] [nM],Ki [3] [nM],Max suppression [4] [%],EC50 [5] [nM],Efficacy [6],ED50 [7] [mg/kg],Log EC50 [8],ED50 [9],Max suppression [10] [%],Max suppression [11] [%],Max suppression [12] [%]
C[C@H](N)Cn1ccc2c(Cl)c(F)ccc21,2.7,1.26,39.8,-97,316,1,> 30,,,,,
C[C@H](N)Cn1ccc2cc(F)c(F)cc21,0.3,1,100,-73,200,1,10,,,,,
CC(N)Cn1ccc2ccc(F)cc21 (stereo not given),0.3,3.98,251,,631,1,> 30,,,,,
COc1cccc2c1Cc1ccn(CC(C)N)c1-2 (stereo not given),> 10,100,3160,,,,,inactive,,,,
Cc1cccc2c1ccn2CC(C)N (stereo not given),3.2,6.31,100,,2510,0.6,> 30,,,,,
C[C@@H](N)Cn1ccc2c(Cl)c(F)ccc21,3.3,1.26,10,,794,0.9,,,inactive,,,
CC(N)Cn1ccc2c(F)cccc21 (stereo not given),> 10,7.94,158,,1260,0.7,,,,,,
Cc1ccc2ccn(CC(C)N)c2c1 (stereo not given),3.3,15.8,794,,7940,0.9,> 30,,,,,
CNCCC(Oc1ccc(C(F)(F)F)cc1)c1ccccc1 (stereo not given) [FLUOXETINE],,,,,,,,,,-11,,
COc1cccc2c1-c1c(ccn1CC(C)N)C2 (stereo not given),> 10,12.6,398,,6310,0.7,,,,,,
COc1ccc2c(c1)-c1c(ccn1C[C@@H](C)N)C2,2,3.98,126,,7940,0.8,> 30,,,,,
C[C@@H](N)Cn1ccc2cc(F)c(Cl)cc21,2.1,10,79.4,,3160,1,> 30,,,,,
COc1ccc2c(c1)-c1c(ccn1C[C@H](C)N)C2,1.2,1,126,,251,1,10,,,,-97,
C[C@@H](N)Cn1ccc2cc(F)c(F)cc21,2.7,3.98,100,,126,1,30,,,,,
CC(N)Cn1ccc2cc(F)ccc21 (stereo not given),1,6.31,158,-97,1580,1,2.7,,,,,
C[C@H](N)Cn1ccc2cc(F)c(Cl)cc21,0.5,1.26,31.6,,200,1,5.5,,,,,-90

SMILES,ED50 [1] [mg/kg],Ki [2] [nM],Ki [3] [nM],Max suppression [4] [%],EC50 [5] [nM],Efficacy [6],ED50 [7] [mg/kg],Log EC50 [8],ED50 [9],Max suppression [10] [%],Max suppression [11] [%],Max suppression [12] [%]
CC(N)Cc1c[nH]c2ccc(F)cc12 (stereo not given),0.8,10,63.1,,158,0.9,9.9,,,,-96,
COc1ccc2c(c1)Cc1ccn(CC(C)N)c1-2 (stereo not given),> 10,12.6,398,,2000,1,,,,,,
COc1ccc2c(ccn2CC(C)N)c1 (stereo not given),> 10,794,,,10000,0.3,,,,,,
CC(N)Cn1ccc2c1-c1cc(Br)ccc1C2 (stereo not given),> 10,3.98,100,,2510,1,,,,,,
CC(N)Cn1ccc2cc(Cl)ccc21 (stereo not given),2.3,7.94,200,,2000,0.9,> 30,,,,,
CC(N)Cn1ccc2c1-c1cc(F)ccc1C2(C)C (stereo not given),2.7,5.01,31.6,,200,1,> 30,,,,,
CC(N)Cn1ccc2cc(Cl)c(F)cc21 (stereo not given),1,2,39.8,-88,398,1,15,,,,,
Cc1ccc2c(c1)-c1c(ccn1CC(C)N)C2(C)C (stereo not given),0.9,3.16,100,,200,1,10,,,,,-76
CC(N)Cn1ccc2c1-c1cc(F)ccc1C2 (stereo not given),1.5,3.16,200,,631,1,> 30,,,,,
COc1ccc2c(c1)-c1c(ccn1CC(C)N)C2 (stereo not given),0.6,1,126,,398,1,11,,,,,-79
COc1cccc2c1ccn2CC(C)N (stereo not given),> 10,126,,,12600,0.3,,,,,,
Cc1ccc2c(ccn2CC(C)N)c1 (stereo not given),> 10,63.1,794,,2510,0.9,,,,,,
CC(N)Cn1ccc2cc(Br)ccc21 (stereo not given),4,3.98,158,,2000,0.8,> 30,,,,,
CC(N)Cn1ccc2c1-c1cc(Cl)ccc1C2 (stereo not given),2.7,3.98,200,,2510,0.8,> 30,,,,,
COc1ccc2c(c1)-c1c(ccn1CC(C)N)C2(C)C (stereo not given),0.5,0.398,10,,100,1,10,,,,-75,
Cc1ccc2c(c1)-c1c(ccn1CC(C)N)C2 (stereo not given),> 10,7.94,63.1,,501,1,,,,,,
